SMILES strings stand for the structures. Some results are limits rather than exact numbers.

Series [1] in a line: Apparent permeability in MDCK cells. The format is ADME, cell-based, Canis lupus familiaris. The settings on record: dog. An outline of the steps: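 Apparent permeability measured in parental MDCK cells.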
Series [2] in a line: Clearance in rat at 0.5 mg/kg, iv by LC-MS/MS analysis. The format is ADME, organism-based. As to conditions: in vivo. The essentials: (§1)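 Male rats, n = 2 per group, dosed intravenously at 0.5 mg/kg as a solution in 100% DMSO. Unbound clearance is derived from total clearance.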
Series [3] is described as follows: Intrinsic clearance in rat liver microsomes at 1 uM measured after 40 mins in presence of NADPH by LC-MS/MS analysis. It counts as ADME. As to conditions: read-out: CLH. An outline of the steps: (§2)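 Clearance measured in rat or human liver microsomes. Test compound at 1 μM, microsomal protein at 250 μg/mL.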
Series [4] has as its target Sodium channel protein type 5 subunit alpha (Homo sapiens, UniProt Q14524). The experiment in a line: Inhibition of human Nav1.5 expressed in HEK293 cells assessed as inhibition of sodium current at holding potential of -125 mV measured for 3 to 5 mins by whole cell voltage clamp method. The format is cell-based.
A short description of series [5]: Unbound clearance in rat at 0.5 mg/kg, iv by LC-MS/MS analysis. The format is ADME, organism-based. As to conditions: in vivo. The essentials:
as §1

Series [6] is described as follows: Fraction unbound in rat plasma at 5 uM measured after 45 mins by LC-MS/MS analysis. It counts as ADME, cell-free.
Series [7] in a line: Dissociation constant, pKa of the compound at pH 1.7 to 11.2 by capillary electrophoresis method. The format is physicochemical. An outline of the steps:
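pKa values calculated from capillary electrophoresis data collected over pH 1.7 to 11.2.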

Series [8] deals with Sodium channel protein type 9 subunit alpha (Homo sapiens, UniProt Q15858). The experiment in a line: Inhibition of human Nav1.7 expressed in HEK293 cells assessed as inhibition of sodium current at holding potential of -125 mV measured for 3 to 5 mins by whole cell voltage clamp method. It counts as cell-based.
Sodium channel protein type 9 subunit alpha, sequence (Q15858 whole entry): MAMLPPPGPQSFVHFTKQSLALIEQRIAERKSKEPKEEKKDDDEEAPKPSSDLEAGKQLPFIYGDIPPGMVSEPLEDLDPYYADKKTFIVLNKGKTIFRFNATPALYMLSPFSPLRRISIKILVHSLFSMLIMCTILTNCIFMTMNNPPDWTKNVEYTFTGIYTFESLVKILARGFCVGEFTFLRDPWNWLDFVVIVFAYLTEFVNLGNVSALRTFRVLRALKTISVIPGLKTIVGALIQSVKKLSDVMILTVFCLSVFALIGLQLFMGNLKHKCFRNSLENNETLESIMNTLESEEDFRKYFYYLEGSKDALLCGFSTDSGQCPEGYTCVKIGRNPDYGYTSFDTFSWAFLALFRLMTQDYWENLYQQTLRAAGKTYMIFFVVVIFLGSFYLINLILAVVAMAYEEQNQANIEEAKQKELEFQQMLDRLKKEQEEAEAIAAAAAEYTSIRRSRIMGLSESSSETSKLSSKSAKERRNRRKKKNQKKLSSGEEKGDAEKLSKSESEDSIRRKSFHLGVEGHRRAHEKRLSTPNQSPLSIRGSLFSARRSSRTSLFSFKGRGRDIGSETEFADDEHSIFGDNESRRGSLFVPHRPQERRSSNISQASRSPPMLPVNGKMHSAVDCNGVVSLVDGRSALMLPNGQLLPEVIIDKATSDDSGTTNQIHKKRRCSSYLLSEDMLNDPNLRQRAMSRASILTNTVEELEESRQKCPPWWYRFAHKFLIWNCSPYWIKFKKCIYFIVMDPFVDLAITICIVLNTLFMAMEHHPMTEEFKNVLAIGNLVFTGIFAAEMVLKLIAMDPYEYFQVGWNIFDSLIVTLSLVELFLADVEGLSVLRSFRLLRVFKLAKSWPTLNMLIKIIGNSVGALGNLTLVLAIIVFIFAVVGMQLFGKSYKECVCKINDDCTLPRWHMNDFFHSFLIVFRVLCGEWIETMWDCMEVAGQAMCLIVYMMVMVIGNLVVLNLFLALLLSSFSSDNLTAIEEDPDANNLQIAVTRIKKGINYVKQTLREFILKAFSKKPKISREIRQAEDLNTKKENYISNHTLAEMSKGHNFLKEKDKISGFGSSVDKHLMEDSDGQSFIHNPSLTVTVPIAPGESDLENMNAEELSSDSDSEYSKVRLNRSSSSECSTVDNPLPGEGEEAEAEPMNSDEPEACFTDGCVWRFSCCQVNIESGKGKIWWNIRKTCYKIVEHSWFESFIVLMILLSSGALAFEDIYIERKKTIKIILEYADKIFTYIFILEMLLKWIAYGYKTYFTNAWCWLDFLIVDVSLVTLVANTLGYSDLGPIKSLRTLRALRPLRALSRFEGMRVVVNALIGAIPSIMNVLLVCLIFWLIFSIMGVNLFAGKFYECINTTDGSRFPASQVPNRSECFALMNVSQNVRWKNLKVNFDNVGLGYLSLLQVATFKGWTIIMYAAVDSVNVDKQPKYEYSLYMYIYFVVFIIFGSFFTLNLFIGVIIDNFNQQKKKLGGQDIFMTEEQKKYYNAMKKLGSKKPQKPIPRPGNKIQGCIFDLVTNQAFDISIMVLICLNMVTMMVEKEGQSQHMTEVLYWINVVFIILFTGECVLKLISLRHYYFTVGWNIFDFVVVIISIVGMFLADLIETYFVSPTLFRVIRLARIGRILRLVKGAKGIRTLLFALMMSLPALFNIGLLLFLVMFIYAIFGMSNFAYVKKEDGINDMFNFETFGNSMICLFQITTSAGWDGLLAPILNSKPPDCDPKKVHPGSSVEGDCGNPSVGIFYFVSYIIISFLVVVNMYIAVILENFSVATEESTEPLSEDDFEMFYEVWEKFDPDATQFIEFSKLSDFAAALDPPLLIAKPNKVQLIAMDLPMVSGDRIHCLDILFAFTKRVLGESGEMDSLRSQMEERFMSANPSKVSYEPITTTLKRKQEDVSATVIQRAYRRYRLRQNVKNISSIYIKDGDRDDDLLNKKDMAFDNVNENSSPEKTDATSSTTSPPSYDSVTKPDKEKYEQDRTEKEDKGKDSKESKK
Series [9] can be described thus: Intrinsic clearance in human liver microsomes at 1 uM measured after 40 mins in presence of NADPH by LC-MS/MS analysis. The format is ADME. The settings on record: read-out: CLH. The essentials: as §2
Series [10] can be described thus: Apparent permeability in MDCK cells assessed as drug recovery. It counts as ADME, cell-based, Canis lupus familiaris. As to conditions: dog, read-out: Drug recovery.
Series [11] is described as follows: Selectivity index, ratio of IC50 for human Nav1.5 expressed in HEK293 cells to IC50 for human Nav 1.7 expressed in HEK293 cells.
Series [12] in a line: Stability in bile duct cannulated Sprague-Dawley rat assessed as parent compound level in bile at 6.67 mg/kg, iv administered through catheter measured after 2 and 4 hrs post dose by LC-MS/MS analysis. It counts as ADME, organism-based. As to conditions: in vivo.
The nature of series [13]: Drug metabolism in bile duct cannulated Sprague-Dawley rat urine assessed as metabolite formation at 6.67 mg/kg, iv administered through catheter measured after 2 and 4 hrs post dose by LC-MS/MS analysis. The format is ADME, organism-based. As to conditions: in vivo.

Sodium channel protein type 5 subunit alpha, sequence (Q14524 whole entry): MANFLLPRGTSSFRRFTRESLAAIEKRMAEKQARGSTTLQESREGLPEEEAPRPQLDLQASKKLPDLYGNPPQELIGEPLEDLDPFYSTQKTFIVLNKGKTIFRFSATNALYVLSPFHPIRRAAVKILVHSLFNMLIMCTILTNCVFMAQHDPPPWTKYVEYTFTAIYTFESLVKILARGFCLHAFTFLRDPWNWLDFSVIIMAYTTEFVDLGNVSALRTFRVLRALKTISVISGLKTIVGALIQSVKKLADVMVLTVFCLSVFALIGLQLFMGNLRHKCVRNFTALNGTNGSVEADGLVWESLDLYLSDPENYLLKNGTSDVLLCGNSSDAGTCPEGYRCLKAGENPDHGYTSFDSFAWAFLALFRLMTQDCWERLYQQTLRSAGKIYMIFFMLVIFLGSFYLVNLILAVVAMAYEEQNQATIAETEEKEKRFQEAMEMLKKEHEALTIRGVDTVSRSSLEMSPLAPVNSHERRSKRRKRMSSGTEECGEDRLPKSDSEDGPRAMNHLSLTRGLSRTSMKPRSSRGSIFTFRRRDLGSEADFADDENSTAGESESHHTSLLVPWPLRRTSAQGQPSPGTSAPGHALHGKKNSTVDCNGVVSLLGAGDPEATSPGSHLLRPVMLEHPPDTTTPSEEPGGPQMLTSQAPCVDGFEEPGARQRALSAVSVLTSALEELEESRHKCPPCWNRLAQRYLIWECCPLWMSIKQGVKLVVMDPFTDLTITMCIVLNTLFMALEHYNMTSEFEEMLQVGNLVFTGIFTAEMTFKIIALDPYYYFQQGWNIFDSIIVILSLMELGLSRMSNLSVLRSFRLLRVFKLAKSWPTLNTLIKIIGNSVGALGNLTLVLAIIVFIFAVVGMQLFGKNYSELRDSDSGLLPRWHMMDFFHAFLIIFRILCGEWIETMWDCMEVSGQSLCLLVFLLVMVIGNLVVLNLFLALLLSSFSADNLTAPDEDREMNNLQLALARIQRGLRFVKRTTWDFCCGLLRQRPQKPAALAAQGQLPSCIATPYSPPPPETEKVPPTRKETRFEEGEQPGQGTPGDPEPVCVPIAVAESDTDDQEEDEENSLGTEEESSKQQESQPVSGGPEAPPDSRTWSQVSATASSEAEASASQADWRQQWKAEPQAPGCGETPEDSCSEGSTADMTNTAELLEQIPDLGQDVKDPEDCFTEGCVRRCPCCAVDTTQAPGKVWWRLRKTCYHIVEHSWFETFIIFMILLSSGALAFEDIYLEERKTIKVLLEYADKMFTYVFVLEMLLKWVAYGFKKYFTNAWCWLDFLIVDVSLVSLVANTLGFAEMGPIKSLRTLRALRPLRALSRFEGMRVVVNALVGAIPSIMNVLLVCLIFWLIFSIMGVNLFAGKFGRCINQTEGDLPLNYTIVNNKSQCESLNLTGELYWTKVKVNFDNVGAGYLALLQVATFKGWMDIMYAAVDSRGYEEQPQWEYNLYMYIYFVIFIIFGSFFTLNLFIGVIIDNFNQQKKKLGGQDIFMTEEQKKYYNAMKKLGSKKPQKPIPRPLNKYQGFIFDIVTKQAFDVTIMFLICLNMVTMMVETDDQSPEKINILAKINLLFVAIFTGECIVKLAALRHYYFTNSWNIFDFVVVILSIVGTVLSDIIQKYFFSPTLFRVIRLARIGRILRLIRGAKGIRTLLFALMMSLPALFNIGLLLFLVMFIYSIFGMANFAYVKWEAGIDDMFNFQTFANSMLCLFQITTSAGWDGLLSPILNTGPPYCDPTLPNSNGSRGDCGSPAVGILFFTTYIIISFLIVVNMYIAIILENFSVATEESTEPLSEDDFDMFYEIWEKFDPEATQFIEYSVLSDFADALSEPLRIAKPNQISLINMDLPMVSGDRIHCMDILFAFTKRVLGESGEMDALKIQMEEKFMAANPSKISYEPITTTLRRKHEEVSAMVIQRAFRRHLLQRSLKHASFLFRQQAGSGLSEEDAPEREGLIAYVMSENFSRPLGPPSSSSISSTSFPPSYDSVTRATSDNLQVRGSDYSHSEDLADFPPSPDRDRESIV

Consider `N#Cc1cc(S(=O)(=O)Nc2ncns2)ccc1Oc1ccc(C(F)(F)F)cc1-c1cn[nH]c1`, for which, in [1], the Papp is less than 1 ×10⁻⁶ cm/s. The clearance in series [2] was 65 mL/min/kg. The microsomal CLint at 1 µM in [3] is 39 µL/min/mg. Also, the IC50 in series [4] was more than 30000 nM.

In the case of `COc1cc(C(F)(F)F)ccc1-c1nccc2cc(S(=O)(=O)Nc3nccs3)ccc12`, the Papp in series [1] stood at 34 ×10⁻⁶ cm/s. In [5], this molecule had a CL free of 250 mL/min/kg. Further, in series [6], the fraction unbound at 0.75 h, 5 µM was found to be 0.012. The molecule further had a clearance in [2] of 3 mL/min/kg. The IC50 in [4] was more than 30000 nM.

In series [7], `COc1cc(C(F)(F)F)ccc1-c1cccc2cc(S(=O)(=O)Nc3nccs3)ccc12` registered a pKa of 6.7. The apparent permeability coefficient (Papp) in series [1] was 12 ×10⁻⁶ cm/s. The CL free in [5] was found to be 817 mL/min/kg. In addition, the fraction unbound at 0.75 h, 5 µM in series [6] came to 0.001. The clearance in series [2] is 0.817 mL/min/kg. The microsomal CLint at 1 µM is 52 µL/min/mg in [3] and 25 µL/min/mg in series [9]. The IC50 was found to be 590 nM in [8] and 21000 nM in series [4].

As for `COc1cc(C(F)(F)F)ccc1-c1cccc2cc(S(=O)(=O)Nc3ccncn3)ccc12`, the Papp in series [1] was 27 ×10⁻⁶ cm/s. The same molecule displayed a free fraction (fraction unbound) at 0.75 h, 5 µM in [6] of 0.003. The microsomal CLint at 1 µM in [3] and in series [9] was less than 14 µL/min/mg in each case. Moreover, the IC50 in series [8] was 510 nM; in series [4], more than 30000 nM.

`COc1cc(C(F)(F)F)ccc1-c1cccc2cc(S(=O)(=O)Nc3ncns3)ccc12` gave a pKa in [7] of 3.7. The Papp in series [1] was determined as 17 ×10⁻⁶ cm/s. In series [6], this molecule gave a fraction unbound at 0.75 h, 5 µM of 0.001. The clearance in [2] is 86.7 mL/min/kg. Besides, the figures for the microsomal CLint at 1 µM in series [3] and in series [9] were 18 µL/min/mg and 15 µL/min/mg, respectively. In addition, the IC50 in series [8] came out at 51 nM.

Regarding `Cn1nccc1-c1cc(C(F)(F)F)ccc1-c1cccc2cc(S(=O)(=O)Nc3ncns3)ccc12`, the Papp in series [1] was less than 2 ×10⁻⁶ cm/s. The molecule also had a clearance in [2] of 158 mL/min/kg. Further, the microsomal CLint at 1 µM in series [3] is 21 µL/min/mg.

On to `COc1cc(C(F)(F)F)ccc1-c1cccc2cc(S(=O)(=O)Nc3cncs3)ccc12`, for which the apparent permeability coefficient (Papp) in [1] stood at 28 ×10⁻⁶ cm/s. The figures for the microsomal CLint at 1 µM in [3] and in series [9] were 37 µL/min/mg and 46 µL/min/mg, respectively. Moreover, in series [8], the IC50 is more than 30000 nM.

In the case of `COc1cc(C(F)(F)F)ccc1-c1n[nH]c(=O)c2cc(S(=O)(=O)Nc3nccs3)ccc12`, the Papp in series [1] is 3.2 ×10⁻⁶ cm/s. The CL free in [5] was 2670 mL/min/kg. This molecule also had a free fraction (fraction unbound) at 0.75 h, 5 µM in series [6] of 0.013. In series [2], the clearance is 40 mL/min/kg.

For the molecule `COc1cc(C(F)(F)F)ccc1-c1cccc2cc(S(=O)(=O)Nc3cscn3)ccc12`, the pKa in series [7] is 7.2. Besides, the Papp in [1] is 27 ×10⁻⁶ cm/s. Besides, the microsomal CLint at 1 µM in series [3] and in series [9] was less than 14 µL/min/mg each time. The IC50 in series [8] was found to be 1400 nM; in [4] it was 21000 nM.

As for `COc1cc(C(F)(F)F)ccc1-c1cccc2cc(S(=O)(=O)Nc3ncccn3)ccc12`, in series [1], the Papp was 36 ×10⁻⁶ cm/s. Moreover, the microsomal CLint at 1 µM in [3] was less than 14 µL/min/mg; in [9], 17 µL/min/mg. Further, the IC50 was 1500 nM in [8] and more than 30000 nM in series [4].

For `O=S(=O)(Nc1ncns1)c1ccc2c(-c3ccc(C(F)(F)F)cc3Br)cccc2c1`, the pKa in series [7] is 3.6. Further, in [10], the recovery is less than 50%. In addition, in [1], the Papp was more than 5 ×10⁻⁶ cm/s. The molecule further had a CL free in series [5] of 1330 mL/min/kg. The molecule further showed a fraction unbound at 0.75 h, 5 µM in series [6] of 0.003. Moreover, in series [2], the clearance was 4 mL/min/kg. The microsomal CLint at 1 µM in series [3] and in series [9] was less than 14 µL/min/mg throughout. Also, the IC50 in series [8] turned out to be 160 nM; in [4] it was 21000 nM.

On to `Cc1cc(C(F)(F)F)ccc1-c1cccc2cc(S(=O)(=O)Nc3ncns3)ccc12`, for which, in series [7], the pKa was found to be 3.6. The recovery in [10] is less than 50%. Also, in [1], the Papp is more than 5 ×10⁻⁶ cm/s. The free fraction (fraction unbound) at 0.75 h, 5 µM in [6] stood at 0.001. In addition, the microsomal CLint at 1 µM is less than 14 µL/min/mg in series [3] and 15 µL/min/mg in series [9]. In addition, the IC50 in [8] is 48 nM.

For the molecule `Cn1nccc1-c1cc(C(F)(F)F)ccc1-c1cn(C)c2cc(S(=O)(=O)Nc3ncns3)ccc12`, the Papp in series [1] amounted to 1.3 ×10⁻⁶ cm/s. Moreover, the clearance in series [2] was 68.3 mL/min/kg. Further, the microsomal CLint at 1 µM in [3] stood at 19 µL/min/mg. In series [11], the “Ratio IC50” value is on record as more than 200. The IC50 in [8] was 120 nM; in series [4], more than 30000 nM.

In series [7], `O=S(=O)(Nc1ncns1)c1ccc2c(-c3ccc(C(F)(F)F)cc3C3=CCNCC3)cccc2c1` registered a pKa of 3.6. Moreover, the Papp in series [1] is 1.3 ×10⁻⁶ cm/s. The molecule also yielded a fraction unbound at 0.75 h, 5 µM in [6] of 0.1. In addition, the clearance in series [2] was 90 mL/min/kg. The microsomal CLint at 1 µM in [3] and in [9] was less than 14 µL/min/mg throughout. For the same molecule, the IC50 is 37 nM in series [8] and more than 30000 nM in series [4].

Molecule `O=S(=O)(Nc1ncns1)c1ccc2c(-c3ccc(C(F)(F)F)cc3O)cccc2c1` yielded a pKa in series [7] of 3.6. For the same molecule, in series [1], the apparent permeability (Papp) was less than 2 ×10⁻⁶ cm/s. In addition, in series [6], the fraction unbound at 0.75 h, 5 µM is 0.001. Moreover, the microsomal CLint at 1 µM in [3] came out at 18 µL/min/mg; in series [9] it was 25 µL/min/mg.

For `COc1cc(C(F)(F)F)ccc1-c1cccc2cc(S(=O)(=O)Nc3ccccn3)ccc12`, the Papp in series [1] was determined as 9.5 ×10⁻⁶ cm/s. Also, the microsomal CLint at 1 µM came out at 25 µL/min/mg in [3] and 16 µL/min/mg in series [9]. Moreover, the IC50 in series [8] was more than 30000 nM.

Consider `Cn1nccc1-c1cc(Cl)ccc1-c1cn(C)c2cc(S(=O)(=O)Nc3ncns3)ccc12`, for which the Stability result in series [12] is given as “Stable”. The Drug metabolism entry in series [13] is reported as “Metabolite_Notdetected”.

Regarding `COc1cc(C(F)(F)F)ccc1-c1nccc2cc(S(=O)(=O)Nc3nccs3)cnc12`, the Papp in series [1] is 12 ×10⁻⁶ cm/s. For the same molecule, the IC50 in [4] was more than 30000 nM.

On to `COc1cc(C(F)(F)F)ccc1-c1cnnc2cc(S(=O)(=O)Nc3nccs3)ccc12`, for which the apparent permeability (Papp) in [1] worked out at 36 ×10⁻⁶ cm/s. Besides, in series [5], the CL free was 1350 mL/min/kg. This molecule displayed a fraction unbound at 0.75 h, 5 µM in series [6] of 0.014. In [2], the clearance was 18.3 mL/min/kg.

The record behind these values is ChEMBL document CHEMBL3864175, “Sulfonamides as Selective NaV1.7 Inhibitors: Optimizing Potency and Pharmacokinetics to Enable in Vivo Target Engagement” (ACS Med Chem Lett, 2016).
